According to ChEMBL document CHEMBL4368905, “5,6,7,8-Tetrahydro-1,6-naphthyridine Derivatives as Potent HIV-1-Integrase-Allosteric-Site Inhibitors” (J Med Chem, 2019):

Tests used:
[1] = Displacement of [3H]-2-tert-butoxy-2-(2-methyl-4-p-tolylquinolin-3-yl)acetic acid from LEDGF/p75 binding site of HIV1 integrase preincubated with radioligand for 1 hr followed by compound addition and measured after 1 hr by microbeta counting assay; set-up: species or system Human immunodeficiency virus 1
How it was run: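 Displacement of tritiated ligand from the LEDGF/p75 binding site on integrase. IC50 from a single replicate.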

[2] = system: Human immunodeficiency virus 1; assay: Antiviral activity against wild type HIV-1 NL4-3 infected in human MT2 cells after 5 days by dual luciferase reporter gene assay; format: functional, organism-based; conditions: Human immunodeficiency virus 1, NL4-3, MT2, 120 h
How it was run: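 HIV-1 NL4-3 replication (viral outgrowth) in MT-2 cells. EC50 from multiple replicates.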

[3] = Cytotoxicity against human MT2 cells assessed as reduction in cell viability after 4 days by XTT assay; format: cell-based
How it was run: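 Cytotoxicity in MT-2 cells, test compound up to a maximal concentration of 40 μM.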

[4] = Clearance in rat at 1 mg/kg, iv or 5 mg/kg, po by LC-MS/MS analysis; format: ADME, organism-based; conditions: in vivo
How it was run: (§1)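 Rats dosed 1 mg/kg IV and 5 mg/kg PO. Clearance, Vss and oral bioavailability derived from these profiles.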

[5] = Volume of distribution at steady state in rat at 1 mg/kg, iv or 5 mg/kg, po by LC-MS/MS analysis; format: ADME, organism-based; conditions: in vivo, read-out: Vdss; how it was run: as §1
[6] = Oral bioavailability in rat at 5 mg/kg by LC-MS/MS analysis; format: ADME, organism-based; conditions: in vivo; how it was run: as §1
[7] = Metabolic stability in rat liver microsomes assessed as parent compound remaining at 0.5 uM after 10 mins in presence of NADPH by LC-MS/MS analysis; format: ADME, Microsome; conditions: read-out: Stability
How it was run: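 Rat liver microsomes, compound at 0.5 μM, incubated 10 minutes. Read-out is percent of parent remaining.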

[8] = system: Human immunodeficiency virus 1; assay: Antiviral activity against HIV-1 NL4-3 harboring integrase T125A mutant infected in human MT2 cells after 5 days by dual luciferase reporter gene assay; format: functional, organism-based; conditions: Human immunodeficiency virus 1, NL4-3, MT2, 120 h
How it was run: (§2)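 NL4-3 HIV-1 carrying integrase substitutions engineered into the pol gene. The assay measures inhibition of viral outgrowth in MT-2 cell culture, and the value is reported as EC50.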

[9] = system: Human immunodeficiency virus 1; assay: Antiviral activity against HIV-1 NL4-3 harboring integrase T124A/T125A double mutant infected in human MT2 cells after 5 days by dual luciferase reporter gene assay; format: functional, organism-based; conditions: Human immunodeficiency virus 1, NL4-3, MT2, 120 h; how it was run: as §2
[10] = system: Human immunodeficiency virus 1; assay: Antiviral activity against HIV-1 NL4-3 harboring integrase T124N mutant infected in human MT2 cells after 5 days by dual luciferase reporter gene assay; format: functional, organism-based; conditions: Human immunodeficiency virus 1, NL4-3, MT2, 120 h; how it was run: as §2
[11] = system: Human immunodeficiency virus 1; assay: Antiviral activity against HIV-1 NL4-3 harboring integrase T124A mutant infected in human MT2 cells after 5 days by dual luciferase reporter gene assay; format: functional, organism-based; conditions: Human immunodeficiency virus 1, NL4-3, MT2, 120 h; how it was run: as §2
[12] = system: Human immunodeficiency virus 1; assay: Antiviral activity against HIV-1 NL4-3 harboring integrase T124A/T125N double mutant infected in human MT2 cells after 5 days by dual luciferase reporter gene assay; format: functional, organism-based; conditions: Human immunodeficiency virus 1, NL4-3, MT2, 120 h; how it was run: as §2

Row | SMILES | IC50 [1] | EC50 [2] | CC50 at 96 h [3] | clearance [4] | Vd [5] | further results
1 | Cc1ccc(-c2c3c(nc(C)c2C(OC(C)(C)C)C(=O)O)CCN(c2cccc(-c4ccccc4)c2)C3)cc1 (stereo not drawn) | 430 nM | 280 nM | > 40000 nM |  |  | 
2 | Cc1ccc(-c2c3c(nc(C)c2C(OC(C)(C)C)C(=O)O)CCN(S(C)(=O)=O)C3)cc1 (stereo not drawn) | 2200 nM | 2600 nM | > 40000 nM |  |  | 
3 | Cc1ccc(-c2c3c(nc(C)c2[C@H](OC(C)(C)C)C(=O)O)CCN(C(=O)OCc2ccccc2)C3)cc1 | 140 nM | 230 nM | > 40000 nM | 118 mL/min/kg | 19 L/kg | bioavailability [6]: 71%
4 | Cc1ccc(-c2c3c(nc(C)c2[C@H](OC(C)(C)C)C(=O)O)CCN(Cc2ccccc2)C3)cc1 | 830 nM | 300 nM | > 40000 nM | 21 mL/min/kg | 7 L/kg | bioavailability [6]: 35%
5 | COC(=O)N1CCc2nc(C)c(C(OC(C)(C)C)C(=O)O)c(-c3ccc(C)cc3)c2C1 (stereo not drawn) | 4200 nM | 1600 nM | > 40000 nM |  |  | 
6 | Cc1ccc(-c2c3c(nc(C)c2[C@H](OC(C)(C)C)C(=O)O)CCN(c2ccccc2)C3)cc1 | 230 nM | 470 nM | > 40000 nM | 24 mL/min/kg | 3 L/kg | 
7 | Cc1nc2c(c(-c3cc(F)c4c(c3C)CCCO4)c1[C@H](OC(C)(C)C)C(=O)O)CN(CCCc1ccccc1F)CC2 | 8 nM | 1 nM | > 40000 nM |  |  | 
8 | Cc1nc2c(c(-c3cc(F)c4c(c3C)CCCO4)c1[C@H](OC(C)(C)C)C(=O)O)CN(CCCc1ccc(F)cc1)CC2 | 15 nM | 4 nM | > 40000 nM | 92 mL/min/kg | 1 L/kg | remaining at 10 min, 0.5 µM [7]: 78%; bioavailability [6]: 10%
9 | Cc1nc2c(c(-c3cc(F)c4c(c3C)CCCO4)c1[C@H](OC(C)(C)C)C(=O)O)CN(CC1CC1c1ccccc1)CC2 (mixture of isomers) | 24 nM | 5 nM | > 40000 nM |  |  | 
10 | Cc1ccc(-c2c3c(nc(C)c2[C@H](OC(C)(C)C)C(=O)O)CCN(CCOc2ccccc2)C3)cc1 | 170 nM | 200 nM | > 40000 nM |  |  | 
11 | Cc1cccc(CCCN2CCc3nc(C)c([C@H](OC(C)(C)C)C(=O)O)c(-c4cc(F)c5c(c4C)CCCO5)c3C2)c1 | 29 nM | 2 nM | > 40000 nM |  |  | 
12 | Cc1ccc(-c2c(C(OC(C)(C)C)C(=O)O)c(C)nc3ccccc23)cc1 (stereo not drawn) |  | 150 nM | > 40000 nM |  |  | 
13 | CCCCCN1CCc2nc(C)c(C(OC(C)(C)C)C(=O)O)c(-c3ccc(C)cc3)c2C1 (stereo not drawn) | 1100 nM | 210 nM | > 40000 nM |  |  | 
14 | CC(=O)N1CCc2nc(C)c(C(OC(C)(C)C)C(=O)O)c(-c3ccc(C)cc3)c2C1 (stereo not drawn) | 17000 nM | 1900 nM | > 40000 nM |  |  | 
15 | Cc1ccc(-c2c3c(nc(C)c2[C@H](OC(C)(C)C)C(=O)O)CCN(C/C=C/c2ccccc2)C3)cc1 | 160 nM | 120 nM | > 40000 nM |  |  | 
16 | Cc1nc2c(c(-c3cc(F)c4c(c3C)CCCO4)c1[C@H](OC(C)(C)C)C(=O)O)CN(CCCc1ccccc1)CC2 | 16 nM | 4 nM | > 40000 nM | 82 mL/min/kg | 6 L/kg | EC50 [8]: 7 nM; EC50 [9]: 6 nM; EC50 [10]: 6 nM; remaining at 10 min, 0.5 µM [7]: 78%; bioavailability [6]: 10%
17 | Cc1ccc(CCCN2CCc3nc(C)c([C@H](OC(C)(C)C)C(=O)O)c(-c4cc(F)c5c(c4C)CCCO5)c3C2)cc1 | 12 nM | 2 nM | > 40000 nM |  |  | 
18 | Cc1ccc(-c2c3c(nc(C)c2[C@H](OC(C)(C)C)C(=O)O)CCN(C(=O)NCc2ccccc2)C3)cc1 | 310 nM | 500 nM | > 40000 nM |  |  | 
19 | Cc1ccc(-c2c3c(nc(C)c2[C@H](OC(C)(C)C)C(=O)O)CCN(c2ccc(-c4ccccc4)cc2)C3)cc1 | 220 nM | 320 nM | > 40000 nM |  |  | 
20 | Cc1ccc(-c2c3c(nc(C)c2[C@H](OC(C)(C)C)C(=O)O)CCN(CCCc2ccccc2)C3)cc1 | 70 nM | 10 nM | > 40000 nM | 171 mL/min/kg | 16 L/kg | EC50 [11]: 17 nM; EC50 [8]: 21 nM; EC50 [9]: 34 nM; EC50 [10]: 20 nM; EC50 [12]: 31 nM
21 | Cc1ccc(-c2c3c(nc(C)c2[C@H](OC(C)(C)C)C(=O)O)CCN(C(=O)CCc2ccccc2)C3)cc1 | 760 nM | 340 nM | > 40000 nM | 163 mL/min/kg | 2 L/kg | 
22 | Cc1ccc(CCCN2CCc3nc(C)c([C@H](OC(C)(C)C)C(=O)O)c(-c4cc(F)c5c(c4C)CCCO5)c3C2)cc1F | 11 nM | 1 nM | > 40000 nM |  |  | 
23 | Cc1nc2ccccc2c(-c2ccc3c4c(ccnc24)CCO3)c1[C@H](OC(C)(C)C)C(=O)O [BI-224436] | 71 nM | 52 nM | > 40000 nM |  |  | 
24 | Cc1ccccc1CCCN1CCc2nc(C)c([C@H](OC(C)(C)C)C(=O)O)c(-c3cc(F)c4c(c3C)CCCO4)c2C1 | 19 nM | 2 nM | > 40000 nM |  |  | 
25 | Cc1nc2c(c(-c3cc(F)c4c(c3C)CCCO4)c1[C@H](OC(C)(C)C)C(=O)O)CN(CCCc1ccncc1)CC2 (single isomer, unassigned; atropisomer) | 40 nM | 58 nM | > 40000 nM |  |  | 
26 | Cc1nc2c(c(-c3cc(F)c4c(c3C)CCCO4)c1[C@H](OC(C)(C)C)C(=O)O)CN(CCCc1cccc(F)c1)CC2 | 44 nM | 4 nM | > 40000 nM |  |  | 
27 | Cc1ccc(-c2c3c(nc(C)c2C(OC(C)(C)C)C(=O)O)CCN(Cc2ccccc2-c2ccccc2)C3)cc1 (stereo not drawn) | 80 nM | 70 nM | > 40000 nM | 24 mL/min/kg | 9 L/kg | bioavailability [6]: 25%
28 | Cc1ccc(-c2c3c(nc(C)c2C(OC(C)(C)C)C(=O)O)CCN(C)C3)cc1 (stereo not drawn) | 5800 nM | 2100 nM | > 40000 nM |  |  | 
29 | Cc1ccc(-c2c3c(nc(C)c2C(OC(C)(C)C)C(=O)O)CCN(CCCC2CCCC2)C3)cc1 (stereo not drawn) | 240 nM | 39 nM | > 40000 nM | 152 mL/min/kg | 66 L/kg | bioavailability [6]: 32%
30 | Cc1ccc(-c2c3c(nc(C)c2[C@H](OC(C)(C)C)C(=O)O)CCN(CCc2ccccc2)C3)cc1 | 850 nM | 240 nM | > 40000 nM |  |  | 
